Experimental data: PMC11255784 (RSC Advances, 2024)

Tests used:
[1] = test system: Mtb H37Rv strain; test: Anti-TB activity, Microplate Alamar Blue Assay; assay type: cell-based, Mycobacterium tuberculosis; details: MABA, triplicates
[2] = test system: Mtb H37Rv; details: cited from earlier work
[3] = test system: HEK293T cells; test: Cytotoxicity studies on HEK293T cell line; assay type: cell-based, human; details: for Selective index (SI): HEK293T IC50 versus MIC against Mtb H37Rv; for IC50: Homo sapiens, HEK-293T, read-out: IC50 (HEK293T)
In short: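 Normal human embryonic kidney HEK293T cells were exposed to test compounds over a dose range of 7 to 2000 μM, and cell proliferation was read as OD at 450 nm to give IC50.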

[4] = Mycobacterium tuberculosis, H37RV

## N#Cc1cc2cccnc2nc1N1CCN(CC(=O)Nc2ccc(F)cc2)CC1 [ANA-4, 2-(4-(3-Cyano-1,8-naphthyridin-2-yl)piperazin-1-yl)-N-(4-fluorophenyl)acetamide]
[1]; [4]
  MIC: 25 µg/mL

## NNC(=O)c1ccncc1 [Isoniazid, reference compound]
[1]; [4]
  MIC: 0.36 µg/mL

## N#Cc1cc2cccnc2nc1N1CCN(CC(=O)Nc2ccc(F)c(F)c2)CC1 [ANA-9, 2-(4-(3-Cyano-1,8-naphthyridin-2-yl)piperazin-1-yl)-N-(3,4-difluorophenyl)acetamide]
[1]; [4]
  MIC: 25 µg/mL

## N#Cc1cc2cccnc2nc1N1CCN(CC(=O)Nc2ccc(Br)cc2)CC1 [ANA-5, N-(4-Bromophenyl)-2-(4-(3-cyano-1,8-naphthyridin-2-yl)piperazin-1-yl)acetamide]
[1]; [4]
  MIC: 25 µg/mL

## 2-(4-(Phenylglycyl) piperazin-1-yl)-1,8-naphthyridine-3-carbonitrile [ANC-1]
[1]
  MIC: 25 µg/mL
[1]; value in brackets
  MIC: 67.12 µM

## N#Cc1cc2cccnc2nc1N1CCN(CC(=O)Nc2cccc(C(F)(F)F)c2)CC1 [ANA-8, 2-(4-(3-Cyano-1,8-naphthyridin-2-yl)piperazin-1-yl)-N-(3(trifluoromethyl)phenyl)acetamide]
[1]; [4]
  MIC: 12.5 µg/mL

## N#Cc1cc2cccnc2nc1N1CCN(C(=O)CNc2ccc(F)cc2)CC1 [ANC-5, 2-(4-((4-Fluorophenyl)glycyl)piperazin-1-yl)-1,8-naphthyridine-3-carbonitrile]
[1]; [4]
  MIC: 25 µg/mL

## N#Cc1cc2cccnc2nc1N1CCN(C(=O)CNc2cccc(Cl)c2)CC1 [ANC-11, 2-(4-((3-Chlorophenyl)glycyl)piperazin-1-yl)-1,8-naphthyridine-3-carbonitrile]
[1]; [4]
  MIC: 50 µg/mL

## CC[C@@H](CO)NCCN[C@@H](CC)CO [Ethambutol, reference compound]
[1]; [4]
  MIC: 6.25 µg/mL

## N#Cc1cc2cccnc2nc1N1CCN(C(=O)CNc2ccc(Cl)cc2)CC1 [ANC-6, 2-(4-((4-Chlorophenyl)glycyl)piperazin-1-yl)-1,8-naphthyridine-3-carbonitrile]
[1]; [4]
  MIC: 25 µg/mL

## N#Cc1cc2cccnc2nc1N1CCN(C(=O)CNc2ccccc2F)CC1 [ANC-8, 2-(4-((2-Fluorophenyl)glycyl)piperazin-1-yl)-1,8-naphthyridine-3-carbonitrile]
[1]; [4]
  MIC: 25 µg/mL

## N#Cc1cc2cccnc2nc1N1CCN(C(=O)CNc2ccc(Cl)cc2Cl)CC1 [ANC-13, 2-(4-((2,4-Dichlorophenyl)glycyl)piperazin-1-yl)-1,8-naphthyridine-3-carbonitrile]
[1]; [4]
  MIC: 50 µg/mL

## N#Cc1cc2cccnc2nc1N1CCN(C(=O)CNc2ccc(Br)cc2)CC1 [ANC-7, 2-(4-((4-Bromophenyl)glycyl)piperazin-1-yl)-1,8-naphthyridine-3-carbonitrile]
[1]; [4]
  MIC: 25 µg/mL

## CO[C@H]1/C=C/O[C@@]2(C)Oc3c(C)c(O)c4c(O)c(c(/C=N/N5CCN(C)CC5)c(O)c4c3C2=O)NC(=O)/C(C)=C\C=C\[C@H](C)[C@H](O)[C@@H](C)[C@@H](O)[C@@H](C)[C@H](OC(C)=O)[C@@H]1C [Rifampicin, reference compound]
[1]; [4]
  MIC: 3.13 µg/mL
[2]
  inhibition against Mtb H37Rv: 98%

## N#Cc1cc2cccnc2nc1N1CCN(C(=O)CNc2cccc(C(F)(F)F)c2)CC1 [ANC-12, 2-(4-((3-(Trifluoromethyl)phenyl)glycyl)piperazin-1-yl)-1,8-naphthyridine-3-carbonitrile]
[1]; [4]
  MIC: 25 µg/mL

## N#Cc1cc2cccnc2nc1N1CCN(CC(=O)Nc2ccccc2F)CC1 [ANA-6, 2-(4-(3-Cyano-1,8-naphthyridin-2-yl)piperazin-1-yl)-N-(2-fluorophenyl)acetamide]
[1]; [4]
  MIC: 12.5 µg/mL
[3]
  Selective index (SI): 23
  IC50: 753 ± 7.63 µM

## Cc1ccc(NCC(=O)N2CCN(c3nc4ncccc4cc3C#N)CC2)cc1C [ANC-3, 2-(4-((3,4-Dimethylphenyl)glycyl)piperazin-1-yl)-1,8-naphthyridine-3-carbonitrile]
[1]; [4]
  MIC: 50 µg/mL

## CCc1ccc(NCC(=O)N2CCN(c3nc4ncccc4cc3C#N)CC2)cc1 [ANC-2, 2-(4-((4-Ethylphenyl)glycyl)piperazin-1-yl)-1,8-naphthyridine-3-carbonitrile]
[1]; [4]
  MIC: 12.5 µg/mL
[3]
  Selective index (SI): 11
  IC50: 330 ± 3.4 µM

## Nc1ccc(C(=O)O)c(O)c1 [p-Amino salicylic acid, reference compound]
[1]; [4]
  MIC: 12.5 µg/mL

## N#Cc1cc2cccnc2nc1N1CCN(CC(=O)Nc2ccccc2[N+](=O)[O-])CC1 [ANA-7, 2-(4-(3-Cyano-1,8-naphthyridin-2-yl)piperazin-1-yl)-N-(2-nitrophenyl)acetamide]
[1]; [4]
  MIC: 12.5 µg/mL
[3]
  Selective index (SI): 19
  IC50: 571.2 ± 4.45 µM

## N#Cc1cc2cccnc2nc1N1CCNCC1 [ANI-1, 2-(Piperazin-1-yl)-1,8-naphthyridine-3-carbonitrile]
[1]; [4]
  MIC: 25 µg/mL

## CCc1ccc(NC(=O)CN2CCN(c3nc4ncccc4cc3C#N)CC2)cc1 [ANA-2, 2-(4-(3-Cyano-1,8-naphthyridin-2-yl)piperazin-1-yl)-N-(4-ethylphenyl)acetamide]
[1]; [4]
  MIC: 25 µg/mL

## N#Cc1cc2cccnc2nc1N1CCN(C(=O)CCl)CC1 [ANI-2, 2-(4-(2-Chloroacetyl)piperazin-1-yl)-1,8-naphthyridine-3-carbonitrile]
[1]; [4]
  MIC: 25 µg/mL

## N#Cc1cc2cccnc2nc1N1CCN(C(=O)CNc2ccccc2I)CC1 [ANC-9, 2-(4-((2-Iodophenyl)glycyl)piperazin-1-yl)-1,8-naphthyridine-3-carbonitrile]
[1]; [4]
  MIC: 25 µg/mL

## Cc1ccc(NC(=O)CN2CCN(c3nc4ncccc4cc3C#N)CC2)cc1C [ANA-3, 2-(4-(3-Cyano-1,8-naphthyridin-2-yl)piperazin-1-yl)-N-(3,4-dimethylphenyl)acetamide]
[1]; [4]
  MIC: 25 µg/mL

## N#Cc1cc2cccnc2nc1N1CCN(C(=O)CNc2ccc(Br)cc2[N+](=O)[O-])CC1 [ANC-10, 2-(4-((4-Bromo-2-nitrophenyl)glycyl)piperazin-1-yl)-1,8-naphthyridine-3-carbonitrile]
[1]; [4]
  MIC: > 50 µg/mL

## N#Cc1cc2cccnc2nc1N1CCN(C(=O)CNc2ccc(F)c(F)c2)CC1 [ANC-14, 2-(4-((3,4-Difluorophenyl)glycyl)piperazin-1-yl)-1,8-naphthyridine-3-carbonitrile]
[1]; [4]
  MIC: > 50 µg/mL

## N#Cc1cc2cccnc2nc1N1CCN(CC(=O)Nc2ccc([N+](=O)[O-])cc2)CC1 [ANA-11, 2-(4-(3-Cyano-1,8-naphthyridin-2-yl)piperazin-1-yl)-N-(4-nitrophenyl)acetamide]
[1]; [4]
  MIC: 25 µg/mL

## N#Cc1cc2cccnc2nc1N1CCN(CC(=O)Nc2cccc([N+](=O)[O-])c2)CC1 [ANA-10, 2-(4-(3-Cyano-1,8-naphthyridin-2-yl)piperazin-1-yl)-N-(3-nitrophenyl)acetamide]
[1]; [4]
  MIC: 12.5 µg/mL

## N#Cc1cc2cccnc2nc1N1CCN(CC(=O)Nc2ccccc2)CC1 [ANA-1, 2-(4-(3-Cyano-1,8-naphthyridin-2-yl)piperazin-1-yl)-N-phenylacetamide]
[1]; [4]
  MIC: 12.5 µg/mL
[3]
  Selective index (SI): 17
  IC50: 580 ± 20.2 µM

## N#Cc1cc2cccnc2nc1N1CCN(C(=O)c2ccc([N+](=O)[O-])o2)CC1 [ANA-12, 2-(4-(5-Nitrofuran-2-carbonyl)piperazin-1-yl)-1,8-naphthyridine-3-carbonitrile]
[1]; [4]
  MIC: 6.25 µg/mL
[3]
  Selective index (SI): 27
  IC50: 451 ± 20.2 µM
